Only some compounds are listed: those with a hit (about 3.8% of all), similar ones and a draw of the others.
T cell modulator: modulators of CD8 T cell-vesicle binding, primary screen, mouse 2C CD8+ T cells, flow cytometry; 330,000 compounds, 0.068% hits; 2C CD8+ T cell-vesicle binding; hits give low values; response (vesicle binding), % at 7 µM;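 active = response, share of CD8 T cells binding vesicles, and their 90th percentile fluorescence all below set limits, cut at about 80% in these data, passing the limit was not always enough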;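 also: values below 100% mean blocked vesicle binding to the CD8+ T cells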
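Material: murine 2C transgenic CD8+ T lymphocytes / Also added: QL9-peptide-loaded Drosophila micro-vesicles bearing Ld, ICAM-1 and B7-1 / Schedule: binding step 1.5 h, 37 °C, antibody labelling 20 min, ice / Signal: flow cytometry, PE anti-B7-1 (FL2) versus Alexa647 anti-CD8 (FL8), PFA-fixed / Evaluation: percent CD8+ FL2 mean versus row control / Benchmarks: naked versus QL9-loaded vesicles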
B2AR ag: beta2AR agonists driving receptor internalization, primary screen, cell-based, FAP fluorogen, flow cytometry. Am2.2-beta2AR cells. 340,000 compounds, 0.43% hits. Beta-2 adrenergic receptor (Homo sapiens), P07550. response, % (no concentration beside the values);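 active = response above a set limit, near 3 SD of response in nonfluorescent compounds, cut at about 42% in these data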
Target sequence (P07550 whole entry, looked up): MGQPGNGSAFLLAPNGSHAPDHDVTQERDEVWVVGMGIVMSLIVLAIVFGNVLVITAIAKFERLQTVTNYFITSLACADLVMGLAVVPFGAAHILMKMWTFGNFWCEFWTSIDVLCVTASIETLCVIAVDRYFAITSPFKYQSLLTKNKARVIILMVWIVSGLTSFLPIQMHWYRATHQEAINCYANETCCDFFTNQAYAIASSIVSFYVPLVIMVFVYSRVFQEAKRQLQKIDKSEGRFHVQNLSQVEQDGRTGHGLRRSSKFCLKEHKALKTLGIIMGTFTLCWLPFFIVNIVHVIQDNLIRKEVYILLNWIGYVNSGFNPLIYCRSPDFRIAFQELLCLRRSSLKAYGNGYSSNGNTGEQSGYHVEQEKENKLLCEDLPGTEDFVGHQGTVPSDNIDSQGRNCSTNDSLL
Exocytosis inh: LAMP-1 surface exposure blockers, TALL-104 cells – cell-based, flow cytometry, MLPCN library, primary screen. TALL-104 LAMP-1 surface exposure; cells stimulated with thapsigargin and PMA. inhibition, % at 10 µM. 360,000 compounds, 0.66% hits. AID 651702, 2012;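 active = inhibition above about 55%, limit read from the data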
V-ATPase pH: regulators of yeast V-ATPase proton pumping, primary screen, pHLuorin cytosolic pH fluorescence. S. cerevisiae. response, % at 10 µM. 350,000 compounds, 0.37% hits. AID 504577, 2011; in the data active = response mostly above about 7.3%, no sharp cut-off; inactive = mostly below about 5.4%; also: actives read high
rCAG binder: binders of r(CAG) RNA repeats, primary screen, biochemical, fluorescence; r(CAG) RNA repeat, TO-PRO-1 dye displacement fluorescence; inhibition, % at 3 µM; 370,000 compounds, 1.3% hits; AID 651821, 2012;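 active = inhibition above the plate cutoff, the mean of all test compounds on that plate plus 3 SD, cut at about 35% in these data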;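 also: higher means more dye released from RNA so lower well fluorescence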
MPTP inh: mitochondrial permeability transition pore inhibitors, primary screen, biochemical, isolated mouse mitochondria, absorbance. AID 602449, 2012. inhibition, % at 10 µM. Ca2+ swelling absorbance, 30 min. 360,000 compounds, 1.4% hits;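 active = inhibition of 50% or more, scaled per plate between neutral and stimulator controls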
rCAG binder conf: small molecules binding CAG repeat RNA – biochemical, fluorescence, confirmation; shares compounds with rCAG binder; r(CAG) RNA repeat, TO-PRO-1 dye displacement fluorescence; inhibition, % at 3 µM; 4,300 compounds, 70% hits;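 active = inhibition above a per-plate cutoff, the mean inhibition of sample wells plus 3 SD, cut at about 35% in these data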;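 also: loss of TO-PRO-1 fluorescence as compound displaces dye from 1x1 AA loop RNA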
dCAG dye counter: displacement of TO-PRO-1 from CAG DNA duplex, counter-screen for rCAG RNA repeat binder project, biochemical, fluorescence, TO-PRO-1 dye, d(CAG) DNA oligo | shares compounds with rCAG binder | d(CAG) DNA oligo TO-PRO-1 dye displacement | inhibition, % at 3 µM | 4,300 compounds, 94% hits | AID 652068, 2013;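 active = inhibition above its plate's cutoff, the mean test-well inhibition plus 3 SD, cut at about 4.8% in these data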;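 also: hits displace the dye from DNA and so lower well fluorescence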
Numbers stand for hits; i = inactive; nt = no result shown.

SMILES | T cell modulator | B2AR ag | Exocytosis inh | V-ATPase pH | rCAG binder | MPTP inh | rCAG binder conf | dCAG dye counter
CC(C)OP(=O)(OC(C)C)C1(NS(=O)(=O)c2ccc(Cl)cc2)C=C(Cl)C(=O)C(Cl)=C1 | i | i | i | i | 40.1 | i | i | 5.9
CCCOC(c1ccccc1)(c1ccc(C(F)(F)F)cc1)C(Oc1nc(C)cc(C)n1)C(=O)O (stereo not drawn) | i | i | i | i | i | i | nt | nt
CN(C)c1ccc(-c2sc(Nc3ccccc3)n[n+]2-c2ccc(F)cc2)cc1 | i | i | i | i | i | i | nt | nt
COc1ccc(C2C(C#N)=C(N)Oc3c2c(-c2ccccc2)nn3-c2ccccc2)c(OC)c1OC (stereo not drawn) | i | i | i | i | 42.1 | i | i | 10.2
COC(=O)C[C@@H]1CC[C@H]2[C@H](COc3ccc(NC(=O)Nc4cccc(C#N)c4)cc3C(=O)N2C)O1 | nt | nt | nt | nt | i | nt | nt | nt
O=c1[nH]n2c(=O)c3c([nH]c2c1N=Nc1cccc(C(F)(F)F)c1)CCCC3 | i | i | i | i | 99 | i | 76 | 42
COc1ccc(C(=O)/C=C2\Sc3ccccc3N2C)cc1 | i | i | i | i | i | i | nt | nt
Nc1nc2ccccc2n1CCOc1ccc(Cl)cc1 | i | i | i | i | i | i | nt | nt
Cc1ccc2nc(N/C(=N/S(=O)(=O)c3cccs3)c3ccccc3Cl)sc2c1 | i | i | i | i | 71.4 | i | 51.3 | 18.6
COc1ccc(/C=C2\SC(=S)N(CCCC(=O)Nc3ccc(C(=O)O)cc3)C2=O)cc1OC | i | i | i | i | 63.9 | i | 53.4 | 18.2
O=C(O)CC1S/C(=N/N=C/c2ccc(-c3ccc(Cl)c([N+](=O)[O-])c3)o2)NC1=O (stereo not drawn) | i | i | i | i | 35 | i | i | 8.0
O=C(Nc1cccc(Cl)c1)Nc1ccon1 | i | i | i | i | i | i | nt | nt
CS(=O)(=O)c1ccc(-c2nnc(NC(=O)c3ccc(S(=O)(=O)N4CCCC4)cc3)o2)cc1 | i | i | i | i | 36 | i | i | 4.7
Cc1ccc(C2c3[nH]c4ccccc4c3C[C@H]3C(=O)N(c4ccccc4C(=O)N4CCC[C@@H]4C(=O)O)C(=O)N23)cc1 (stereo partly drawn) | i | i | i | i | 39.2 | i | 56.8 | 19.4
CCc1ccc([C@@H]2CC=C(C(=O)O)[C@H](c3ccc(Cl)cc3)N2S(=O)(=O)c2ccc(C)cc2)cc1 | i | i | i | i | 83.2 | i | 84.8 | 54.3
Cc1nn(-c2cccc(Cl)c2)c2nc(-c3ccco3)cc(C(=O)O)c12 | i | i | i | i | 72 | i | 77 | 40
CC(NC(=O)c1ccc(F)cc1Cl)C1CC2CCC1C2 (stereo not drawn) | i | i | i | i | i | i | nt | nt
O=C(CC1SC(=O)N(c2ccccc2)C1=O)Nc1ccc(Cl)cc1 (stereo not drawn) | i | i | i | i | 43 | i | i | 6.6
COc1ccccc1C=C(C(=O)c1ccccc1)c1ccccc1 | nt | nt | i | nt | i | i | nt | nt
O=C(COc1ccccc1)Nc1ccncc1 | i | i | i | i | i | i | nt | nt
COc1cccc(-c2cc(C(=O)O)no2)c1 | i | i | i | i | i | i | nt | nt
O/N=C/c1cc(Br)ccc1OCc1ccc(F)cc1 | i | i | i | i | i | i | nt | nt
CN1CCN(/N=C/c2ccc(Br)cc2)CC1 | i | i | i | i | i | i | nt | nt
COc1ccc(C)cc1NC(=O)CNC(c1ccccc1)c1ccc(C)cc1 (stereo not drawn) | i | i | i | i | i | i | nt | nt
COc1ccc(C2=NOC(Cn3nc(-c4ccccc4C)cc3C(=O)O)C2)cc1 (stereo not drawn) | i | i | i | i | 38.8 | i | i | 5.0
SMILES | T cell modulator | B2AR ag | Exocytosis inh | V-ATPase pH | rCAG binder | MPTP inh | rCAG binder conf | dCAG dye counter
CCOc1ccc(Oc2ccc(NS(=O)(=O)c3cc(C(=O)O)ccc3Cl)cc2)cc1 | i | i | i | i | 38 | i | 39 | 11
O=C(OCC(=O)N1CCN(c2ccccc2)CC1)c1ccccn1 | i | i | i | i | i | i | nt | nt
CCNC(=O)c1cccc(NC(=O)c2cc(C3CC3)nc3c2cnn3C(C)C)c1 | nt | i | i | i | i | i | nt | nt
N=c1c(S(=O)(=O)c2ccc(Cl)cc2)cc2c(=O)n3ccccc3nc2n1Cc1ccco1 | i | i | i | i | 36 | i | 56 | 25
NS(=O)(=O)c1ccc2nc(NC(=O)Nc3ccc(F)cc3)sc2c1 | i | i | i | i | 57 | i | i | 24
CC12CCC(C/C1=N\N=C1\NC(=O)/C(=C\c3cccc(Br)c3)S1)C2(C)C (stereo not drawn) | i | i | i | i | 49.7 | i | 59.8 | 27.7
O=C(O)C(Cc1c[nH]c2ccccc12)N1C(=O)C2C3c4ccccc4C(c4ccccc43)[C@@H]2C1=O (stereo partly drawn) | i | i | i | i | 50 | i | 45 | 12
C[C@@H]1CCCCO[C@@H](CN(C)C(=O)Nc2ccc(C(F)(F)F)cc2)[C@@H](C)CN([C@H](C)CO)C(=O)c2cc(NS(=O)(=O)c3ccc(Cl)cc3)ccc2O1 | nt | nt | nt | nt | i | nt | nt | nt
COc1ccc(Oc2ccc(C(F)(F)F)cc2NC(=O)CC(CC(=O)O)c2ccccc2)cc1 (stereo not drawn) | i | i | i | i | 46.1 | i | 42.5 | 8.0
CC(=O)N1CCN(C(=O)CN2C(=O)NC(C)(c3ccc4ccccc4c3)C2=O)CC1 (stereo not drawn) | i | i | i | i | i | i | nt | nt
O=C(O)c1ccc(-c2nc(-c3ccccc3)c(-c3ccccc3)[nH]2)cc1 | i | i | i | i | 36.0 | i | 36.3 | 6.0
CCN(C(=O)Nc1cccc(Cl)c1)c1ccccc1 | i | i | i | i | i | i | nt | nt
COc1ccccc1NS(=O)(=O)c1ccc(C)c(NS(=O)(=O)c2cc(C(=O)O)cc(C)c2C)c1 | i | i | i | i | 42 | i | i | 7.3
CCc1c(C)nc2ncnn2c1NCCc1ccc(OC)c(OC)c1 | i | i | i | i | i | i | nt | nt
CCOc1cc(/C=C2\C(=N)N3N=C(S(=O)(=O)CC)SC3=NC2=O)ccc1OC(=O)c1ccco1 | i | i | i | i | 42 | i | 84 | 51
O=C(OCc1cn(Cc2ccc(F)cc2)nn1)N1CCOCC1 | nt | nt | nt | nt | i | nt | nt | nt
COc1cc2c(oc(=O)c3cc(C)cc(OC)c32)c2c(C3OC(C)C(O)C(C)(O)C3O)ccc(O)c12 (stereo not drawn) | nt | i | i | i | 52 | i | i | 6.9
CCN(c1ccc(C)cc1C)S(=O)(=O)c1nnc(NC(=O)c2ccco2)s1 | i | i | i | i | 58.6 | i | 45.1 | 13.9
